Data taken from article PMC11725097 (Acta Pharmaceutica Sinica. B, 2024).

Legend:
[1] = test system: HepG2 cells; assay: Formation of compound 3 in lysosomes of HepG2 cells; assay type: cell-based; details: HepG2, JZ-6 25 μmol/L with BNPP 20 μmol/L or telaprevir 5 μmol/L, 6 h
Procedure, shortened: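 HepG2 cells were treated 6 h with donor (25 µmol/L) alone, with BNPP (20 µmol/L) or with telaprevir (5 µmol/L). For lysosome isolation, cells were Dounce-homogenised and spun at 1000 × g, then 20,000 × g, and the top band taken from an OptiPrep gradient at 100,000 × g, 1 h. Fractions were lysed in cold 70% methanol and analysed by LC–MS/MS, normalised to BCA protein. Triplicate.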

[2] = biological target: T1, Carboxypeptidase Y (CPY) (Saccharomyces cerevisiae, UniProt P00729); assay: Enzyme; assay type: biochemical; details: CPY 60 ng/mL; for H2S release over 6 h: donors 5 μmol/L, DNS-N3 10 μmol/L, TBS pH 7.4, 37 °C
T1 sequence (P00729 112-532): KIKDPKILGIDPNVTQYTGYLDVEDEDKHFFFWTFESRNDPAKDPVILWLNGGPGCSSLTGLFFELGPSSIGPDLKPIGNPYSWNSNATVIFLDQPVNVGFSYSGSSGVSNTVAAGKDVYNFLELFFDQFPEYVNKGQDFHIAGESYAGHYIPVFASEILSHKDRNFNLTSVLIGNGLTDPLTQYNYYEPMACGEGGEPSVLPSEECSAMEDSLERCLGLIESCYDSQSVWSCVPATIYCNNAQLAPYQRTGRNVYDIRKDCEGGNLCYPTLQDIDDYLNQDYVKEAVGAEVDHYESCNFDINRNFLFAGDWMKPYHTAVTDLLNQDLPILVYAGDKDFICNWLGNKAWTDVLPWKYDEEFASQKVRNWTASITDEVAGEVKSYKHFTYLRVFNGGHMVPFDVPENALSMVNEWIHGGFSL
Procedure, shortened: (§1)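 Donor at 5 µmol/L final and DNS-N3 probe at 10 µmol/L final were incubated at 37 °C in 10 mmol/L TBS, pH 7.4, with 1% acetonitrile and 1% […]. The enzyme was either CPY at 60 ng/mL or pre-activated recombinant human CTSA at 250 ng/mL. Aliquots were mixed 1:1 with ACN and fluorescence read at Ex/Em 325/450 nm, minus control background. k came from a single-exponential fit, with t1/2 = 0.693/k. Triplicates, mean ± SD.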

[3] = H2S release within tissue homogenates; assay type: in vitro ADME, Sprague-Dawley rats; details: donors 250 μmol/L, rat intestine and liver homogenates, 40 min
[4] = test system: human hepatic stellate LX-2 cells; assay: TGF-β1-induced fibrosis in LX-2 cells, ACTA2 and COL1A1 mRNA; assay type: cell-based; details: LX-2, TGF-β1, 72 h; JZ-HND 25-200 μmol/L, others 200 μmol/L
[5] = biological target: T2, recombinant human cathepsin A (CTSA) (Homo sapiens, UniProt P10619); assay: CTSA-catalyzed H2S release, fluorescent probe DNS-N3; assay type: biochemical; details: donors 5 μmol/L, CTSA 250 ng/mL, pH 7.4, 37 °C
T2 sequence (P10619 29-326 limits assumed): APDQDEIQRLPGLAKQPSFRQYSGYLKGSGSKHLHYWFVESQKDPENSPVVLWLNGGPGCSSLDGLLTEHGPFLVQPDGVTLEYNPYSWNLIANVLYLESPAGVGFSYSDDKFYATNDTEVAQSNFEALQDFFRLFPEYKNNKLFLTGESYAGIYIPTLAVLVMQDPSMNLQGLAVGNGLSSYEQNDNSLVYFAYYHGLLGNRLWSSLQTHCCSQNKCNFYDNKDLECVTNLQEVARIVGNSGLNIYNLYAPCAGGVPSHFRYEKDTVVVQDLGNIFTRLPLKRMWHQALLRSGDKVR
T2 sequence (P10619 327-480 limits assumed): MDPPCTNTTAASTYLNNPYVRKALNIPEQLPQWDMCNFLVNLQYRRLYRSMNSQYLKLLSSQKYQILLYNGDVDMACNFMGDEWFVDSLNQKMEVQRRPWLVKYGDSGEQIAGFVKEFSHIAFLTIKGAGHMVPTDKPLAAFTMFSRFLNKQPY
Procedure, shortened: as §1

[6] = biological target: T1, Carboxypeptidase Y (CPY); assay: H2S donor activation by CPY monitored by LC-MS/MS; assay type: in vitro ADME; details: JZ-HND 5 μmol/L, CPY 60 ng/mL
Procedure, shortened: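 Donor at 5 µmol/L final and DNS-N3 at 10 µmol/L final were incubated with CPY (60 ng/mL) in 10 mmol/L TBS, pH 7.4, with 1% menthol, at 37 °C. Parent loss and formation of products, including DNS-NH2, were quantified by LC–MS/MS against calibration curves. Rate constants came from a single-exponential fit, with t1/2 = 0.693/k. Triplicate runs, mean ± SD.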

[7] = Animal pharmacokinetics, mice livers; assay type: in vivo, BALB/c mice; details: oral JZ-HND 1.0 mmol/kg
Procedure, shortened: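 Male BALB/c mice, fasted 12 h without water, were gavaged at 1 mmol/kg in 0.5% CMC-Na (3 groups, n = 3 each). Plasma was separated by centrifugation and stored below −40 °C. Liver was taken at 0.5, 4 and 8 h post dose and homogenised 10:1 in PBS containing 70% MeOH. Parent and metabolites were quantified by LC–MS/MS.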

[8] = Detection of H2S and sulfur-containing species in mouse liver; assay type: in vivo, BALB/c mice; details: oral JZ-HND 1.0 mmol/kg
Procedure, shortened: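 BALB/c mice received an oral dose of 1.0 mmol/kg. Liver was collected before dosing (0 h) and at 0.5 and 4 h, then homogenised 10:1 in 20 mmol/L HPE-IAM in MeOH to trap H2S and sulfur species as S-alkylated derivatives, and stored below −40 °C. Derivatives were quantified by LC–MS/MS against synthesised standards and calibration curves. n = 3, mean ± SD.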

[9] = test system: LX-2 cells; assay: ROS induced by TGF-β1 in LX-2 cells; assay type: cell-based, human; details: LX-2, TGF-β1 10 ng/mL, compound 100 μmol/L, 24 h
Procedure, shortened: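 LX-2 cells were grown in high-glucose DMEM with 10% FBS at 37 °C and 5% CO2, then plated at 1×10^5/well overnight. Cells were co-treated 24 h with compound (100 µmol/L) and TGF-β1 (10 ng/mL). They were loaded with DCFH-DA (10 µmol/L) for 30 min and Hoechst 33342 for 10 min at 37 °C, then imaged by fluorescence microscopy in the GFP channel.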

[10] = test system: RAW264.7 macrophages; assay: LPS-induced IL-1β and IL-6 release in RAW 264.7 macrophages; assay type: cell-based, mouse; details: RAW 264.7, LPS 1 μg/mL, 20, 100, 500 μmol/L, 24 h
Procedure, shortened: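 RAW 264.7 cells (2×10^5/well) were plated overnight. Cells were pretreated 1 h with compound or NaHS at 20, 100 or 500 µmol/L, then stimulated with LPS (1 µg/mL) for 24 h. IL-1β and IL-6 in the supernatants were measured by ELISA. Three independent experiments, mean ± SD.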

[11] = test system: CCl4-induced liver injury; assay: CCl4-induced liver injury model in mice; assay type: in vivo, BALB/c mice; details: 1 mmol/kg oral daily, 4 weeks
[12] = test system: HepG2 cells; assay: FFA-induced ROS accumulation in HepG2 cells; assay type: cell-based; details: HepG2, compound 100 μmol/L 8 h before FFA 1 mmol/L 24 h
[13] = test system: HepG2 cells; assay: MDA; assay type: cell-based; details: HepG2, FFA 1 mmol/L, 24 h; JZ-6 20, 100, 500 μmol/L; NaHS and JZ-9 500 μmol/L
Procedure, shortened: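 HepG2 cells (7×10^5/well, plated overnight) were co-incubated 24 h with FFA (1 mmol/L) alone or plus compound (20, 100 or 500 µmol/L) or NaHS (500 µmol/L). MDA in cell lysates was measured with a kit by fluorescence at Ex/Em 532/553 nm and normalised to cell counts. Three independent experiments, mean ± SD.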

[14] = test system: HepG2 cells; assay: Ferroptosis rescue, RSL3-treated HepG2 cells; assay type: cell-based; details: HepG2, RSL3 4 μmol/L; JZ-6 20 μmol/L, Fer-1 1 μmol/L, 24 h
Procedure, shortened: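 HepG2 cells (5×10^3/well) were plated overnight. Cells were pretreated 2 h with RSL3 (4 µmol/L), then given medium, compound (20 µmol/L) or Fer-1 (1 µmol/L) for 24 h. CCK-8 was added for 2–4 h at 37 °C and absorbance read at 450 nm. Viability is expressed as % of medium-treated control. Three independent experiments, mean ± SD.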

O=[N+]([O-])c1ccc(OP(=O)(O)Oc2ccc([N+](=O)[O-])cc2)cc1 [BNPP, bis(p-nitrophenyl) phosphate]
effect of inhibitor on lysosomal 3 formed from JZ-6 [1]: increase in lysosomal 3

C1COCCN1.COc1ccc(P(=S)(S)N2CCOCC2)cc1 (stereo not shown) [GYY4137, reference compound]
H2S release over 6 h [2]: low amount of H2S | H2S release behaviour in homogenates [3]: almost undetectable

CNC(=O)[C@H](C)NP(=S)(Oc1ccccc1)c1ccccc1 (stereo partly shown) [JZ-12]
H2S release over 6 h [2]: inadequate

Cc1ccc(=O)n(-c2ccc(OP(=O)(N[C@@H](C)C(=O)OC(C)C)c3ccccc3)cc2)c1 (stereo partly shown) [JZ-17]
mRNA expression of ACTA2 and COL1A1 [4]: did not inhibit the expression of pro-fibrotic genes as much as JZ-HND

CC(C)OC(=O)[C@H](C)NP(=S)(Oc1ccc(CCN2CCOCC2)cc1)c1ccccc1 (stereo partly shown) [JZ-18]
H2S release, rate constant k [5]: 0.2978 h⁻¹ | H2S yield ([5]; 10 h): approximately 37%

Cc1ccc(=O)n(-c2ccc(OP(=S)(N[C@@H](C)C(=O)OC(C)C)c3ccccc3)cc2)c1 (stereo partly drawn) [JZ-HND, isopropyl ((4-(5-methyl-2-oxopyridin-1(2H)-yl)phenoxy) (phenyl)phosphorothioyl)-L-alaninate]
generation of H2S, rate constant k ([2]; JZ-HND 5 μmol/L, pH 7.4, 37 °C): 0.3748 h⁻¹ | generation of 3, rate constant k [6]: 0.3133 h⁻¹ | generation of HND, rate constant k [6]: 1.090 h⁻¹ | degradation of donor, rate constant k ([6]; TBS pH 7.4, 37 °C): 1.085 h⁻¹ | H2S release behaviour in homogenates [3]: biphasic and lasted longer | Cmax (liver) [7]: 15 µM | time of maximum intrahepatic concentration [7]: half an hour | detection in the liver after 8 h of administration ([7]; 8 h): not detected | levels of HSSH and CysSH in liver [8]: no significant change | levels of GSH, GSSH and CysSSH in liver ([8]; 0.5 h): significant increases | H2S level in liver tissue ([8]; 0.5 h vs pre-dose (0 h)): significant increase compared to the pre-dose level | mRNA expression of ACTA2 and COL1A1 [4]: dose-dependently inhibited | ROS levels induced by TGF-β1 [9]: significantly inhibited | IL-1β and IL-6 secretion [10]: significant inhibition | collagen fiber accumulation (Masson's trichrome) [11]: significantly slowed collagen fiber accumulation | hepatic ballooning and inflammatory cell infiltration (H&E) [11]: significantly reduced | hepatic expression of oxidative stress genes (Gpx1, Sod1, Sod2, Cat) [11]: rebounded | hepatic tissue GPX activity [11]: significant increase | liver gene levels of fibrotic markers (Tgfb1, Col1a1, Col3a1, Acta2) [11]: reversals of the increased gene levels | liver mRNA levels of Nfkb1, Il1b and Tnfa [11]: strongly suppressed | serum ALT and AST levels [11]: consistently lower | serum SOD activity ([11]; vs control and HND groups): significantly lower

[Na+].[SH-] [NaHS]
IL-1β and IL-6 secretion [10]: modest inhibitory effect | cellular ROS accumulation induced by FFA [12]: strikingly reduced the cellular fluorescence signal | MDA levels (lipid peroxidation) [13]: alleviated

CCOC(=O)c1ccc(NC2CCCCC2)c(N)c1 [ferrostatin-1]
cell viability after RSL3 (ferroptosis rescue) [14]: attenuated RSL3-induced cytotoxicity

CCC[C@H](NC(=O)[C@@H]1[C@H]2CCC[C@H]2CN1C(=O)[C@@H](NC(=O)[C@@H](NC(=O)c1cnccn1)C1CCCCC1)C(C)(C)C)C(=O)C(=O)NC1CC1 [telaprevir]
effect of inhibitor on lysosomal 3 formed from JZ-6 [1]: significant decrease
